In ChEMBL document CHEMBL4219124, “Alleviating CYP and hERG liabilities by structure optimization of dihydrofuran-fused tricyclic benzo[d]imidazole series - Potent, selective and orally efficacious microsomal prostaglandin E synthase-1 (mPGES-1) inhibitors: Part-2” (Bioorg Med Chem Lett, 2018):

Legend:
[1] = (§1) AUC (0 to 24 hrs) in cynomolgus monkey at 10 mg/kg, po; format: ADME, organism-based, Macaca fascicularis; design: time < 24 hr, dose 10 mg/kg, route oral; details: in vivo
How it was run: (§2)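 Single oral dose of 10 mg/kg. Cmax and AUC0-24 taken from the oral arm. Rat: male Sprague-Dawley, dosed in 0.5% methylcellulose suspension, mean ± SD (n = 3). Guinea pig: 20% NMP + 0.5% MC suspension, mean ± SD (n = 3). Dog and cynomolgus monkey: 2.5 μL/mL Tween 80 + 0.5 (w/v) MC suspension.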

[2] = Clearance in cynomolgus monkey at 1 mg/kg, iv; format: ADME, organism-based, Macaca fascicularis; details: in vivo
How it was run: (§3)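 Intravenous dose of 1 mg/kg; clearance and Vz derived from the i.v. arm. Rat (male Sprague-Dawley) vehicle 20% NMP + 20% ethanol + 60% PEG 200, mean ± SD (n = 3). Dog vehicle 20% NMP + 20% EtOH + 10% PG + 50% PEG 200:water (3:2). Monkey vehicle 10% NMP + 10% ethanol + 10% PEG + 70% PEG200:water (3:2).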

[3] = Ratio of drug uptake in brain to plasma of Beagle dog at 10 mg/kg, po; format: ADME, organism-based, Canis lupus familiaris; details: read-out: BPR
[4] = Tmax in cynomolgus monkey at 10 mg/kg, po; format: ADME, organism-based, Macaca fascicularis; details: in vivo
How it was run: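 Tmax from oral 10 mg/kg dosing. Rat: male Sprague-Dawley, 0.5% MC suspension, n = 3. Guinea pig: 20% NMP + 0.5% MC suspension, n = 3. Dog and monkey: 2.5 μL/mL Tween 80 + 0.5% MC suspension.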

[5] = (§4) Oral bioavailability in cynomolgus monkey at 10 mg/kg; format: ADME, organism-based, Macaca fascicularis; details: in vivo
How it was run: (§5)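 Plasma PK after 1 mg/kg i.v. and 10 mg/kg p.o.; %F from both routes. Rat: male Sprague-Dawley, oral 0.5% methylcellulose suspension, i.v. 20% NMP/20% ethanol/60% PEG 200, n = 3. Dog oral: Tween 80 2.5 μL/mL + 0.5% MC suspension. Monkey oral: same Tween/MC suspension; i.v. 10% NMP/10% ethanol/10% PEG/70% PEG200-water premix.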

[6] = Cmax in Sprague-Dawley rat at 10 mg/kg, po; format: ADME, organism-based; design: dose 10 mg/kg, route oral; details: in vivo; how it was run: as §2
[7] = tested on: Canis familiaris; assay: (§6) Oral bioavailability in Beagle dog at 10 mg/kg; format: ADME, organism-based, Canis lupus familiaris; details: in vivo; how it was run: as §5
[8] = tested on: Canis familiaris; assay: (§7) AUC (0 to 24 hrs) in Beagle dog at 10 mg/kg, po; format: ADME, organism-based, Canis lupus familiaris; design: dose 10 mg/kg, time < 24 hr, route oral; details: in vivo, 24 h; how it was run: as §2
[9] = Protein binding in cynomolgus monkey plasma at 10 uM after 5 hrs by equilibrium dialysis based LC-MS/MS analysis; format: ADME, cell-free, Macaca fascicularis; details: read-out: PPB (converted)
How it was run: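 Equilibrium dialysis at 10 μM compound; result expressed as percent bound.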

[10] = Clearance in Sprague-Dawley rat at 1 mg/kg, iv; format: ADME, organism-based; details: in vivo; how it was run: as §3
[11] = Ratio of drug uptake in brain to plasma of Dunkin-Hartley guinea pig LPS-induced hyperalgesia pain model at 10 mg/kg, po administered 2 hrs prior to LPS challenge measured 7 hrs post dose; format: ADME, organism-based, Cavia porcellus; details: brain and plasma, read-out: BPR
How it was run: (§8)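 Guinea pigs dosed orally at 10, 30 or 100 mg/kg 2 h before intraplantar LPS in the right hind paw; thermal hyperalgesia scored. Plasma (ng/mL) and brain (ng/g) levels taken 7 h post dose; brain/plasma ratio computed. Means of 6–9 animals per group, single experiment.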

[12] = tested on: Cynomolgus monkey; assay: as §1; format: ADME, organism-based, Macaca fascicularis; design: time < 24 hr, dose 10 mg/kg, route oral; details: in vivo, 24 h; how it was run: as §2
[13] = Plasma concentration in Dunkin-Hartley guinea pig MIA-induced osteoarthritic pain model at 500 mg/kg, po measured 2 hrs post dose; format: ADME, organism-based, Cavia porcellus
How it was run: (§9)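 Intra-articular MIA into the right shoulder joint on day 0; oral dosing at 100, 250 or 500 mg/kg on day 3, incapacitance (forelimb weight bearing) measured. Plasma concentration sampled 2 h post dose. Means of 6–8 animals per group, single experiment.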

[14] = molecular target: T1, Nuclear receptor subfamily 1 group I member 2 (Homo sapiens, UniProt O75469); assay: Activation of human PXR; format: ADME
T1 sequence (O75469 whole entry): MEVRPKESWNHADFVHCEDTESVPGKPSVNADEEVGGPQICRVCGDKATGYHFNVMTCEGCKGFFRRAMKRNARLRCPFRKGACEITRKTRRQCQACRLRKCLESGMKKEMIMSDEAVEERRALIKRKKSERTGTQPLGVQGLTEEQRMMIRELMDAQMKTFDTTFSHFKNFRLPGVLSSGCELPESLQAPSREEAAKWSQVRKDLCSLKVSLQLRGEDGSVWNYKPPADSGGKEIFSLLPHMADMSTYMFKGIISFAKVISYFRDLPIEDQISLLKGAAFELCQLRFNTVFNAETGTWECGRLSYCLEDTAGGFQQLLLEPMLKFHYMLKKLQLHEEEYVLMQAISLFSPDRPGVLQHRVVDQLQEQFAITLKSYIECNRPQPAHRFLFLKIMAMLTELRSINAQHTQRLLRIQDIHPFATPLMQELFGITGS

[15] = Plasma concentration in Dunkin-Hartley guinea pig LPS-induced hyperalgesia pain model at 100 mg/kg, po administered 2 hrs prior to LPS challenge measured 7 hrs post dose; format: ADME, organism-based, Cavia porcellus; how it was run: as §8
[16] = tested on: Cynomolgus monkey; assay: as §4; format: ADME, organism-based, Macaca fascicularis; details: in vivo; how it was run: as §5
[17] = Ratio of plasma concentration in Dunkin-Hartley guinea pig LPS-induced hyperalgesia pain model to IC50 for mPGES1 in human whole blood; format: ADME; details: in vivo
[18] = Drug uptake in brain of Dunkin-Hartley guinea pig LPS-induced hyperalgesia pain model at 100 mg/kg, po administered 2 hrs prior to LPS challenge measured 7 hrs post dose; format: ADME, organism-based, Cavia porcellus; details: read-out: Drug uptake
How it was run: (§10)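 Guinea pigs received compound orally, once daily, at 10, 30 or 100 mg/kg, 2 h before LPS was injected into the plantar surface of the right paw. Saline-injected animals served as the comparison for thermal hyperalgesia. Plasma and brain drug levels taken 7 h after dosing, mean of n = 6–9 per group, from a single experiment.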

[19] = Clearance in Beagle dog at 1 mg/kg, iv; format: ADME, organism-based, Canis lupus familiaris; details: in vivo; how it was run: as §3
[20] = tested on: Cavia porcellus; assay: Analgesic activity in Dunkin-Hartley guinea pig hyperalgesia pain model assessed as inhibition of LPS-induced hyperalgesia administered orally 2 hrs prior to LPS challenge measured after 4.5 hrs; format: functional; details: po; how it was run: as §10
[21] = Plasma concentration in Dunkin-Hartley guinea pig LPS-induced hyperalgesia pain model at 30 mg/kg, po administered 2 hrs prior to LPS challenge measured 7 hrs post dose; format: ADME, organism-based, Cavia porcellus; how it was run: as §8
[22] = as §6; format: ADME, organism-based, Canis lupus familiaris; details: Beagle, in vivo; how it was run: as §5
[23] = as §7; format: ADME, organism-based, Canis lupus familiaris; design: dose 10 mg/kg, time < 24 hr, route oral; details: Beagle, in vivo; how it was run: as §2
[24] = tested on: Cavia porcellus; assay: Analgesic activity in Dunkin-Hartley guinea pig MIA-induced osteoarthritic pain model assessed as reversal of incapacitance administered orally on day 3 measured 6 to 7 hrs post dose; format: functional
How it was run: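 Day 0: monoiodoacetate injected into the right shoulder joint of guinea pigs; saline-injected animals as comparison. Day 3: compound given orally at 100, 250 or 500 mg/kg, and weight-bearing incapacitance on the injected forelimb measured. Plasma sampled at the PD time point, n = 6–8 per group, single experiment.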

[25] = Plasma concentration in Dunkin-Hartley guinea pig LPS-induced hyperalgesia pain model at 10 mg/kg, po administered 2 hrs prior to LPS challenge measured 7 hrs post dose; format: ADME, organism-based, Cavia porcellus; how it was run: as §8
[26] = tested on: Cavia porcellus; assay: Analgesic activity in Dunkin-Hartley guinea pig hyperalgesia pain model assessed as inhibition of LPS-induced hyperalgesia at 30 mg/kg, po administered 2 hrs prior to LPS challenge measured after 4.5 hrs relative to control; format: functional; how it was run: as §10
[27] = Plasma concentration in Dunkin-Hartley guinea pig MIA-induced osteoarthritic pain model at 100 mg/kg, po measured 2 hrs post dose; format: ADME, organism-based, Cavia porcellus; how it was run: as §9

SMILES	AUC(0-t) at 24 h [1] [ng·h/mL]	clearance [2] [mL/min/kg]	Kp [3]	Tmax [4] [h]	bioavailability [5] [%]	Cmax [6] [ng/mL]	fraction unbound at 5 h, 10 µM [9]	clearance [10] [mL/min/kg]	clearance [19] [mL/min/kg]	bioavailability [22] [%]	AUC(0-t) at 24 h [23] [ng·h/mL]	other results
CC1(C)Cc2c(c(C(=O)Nc3ccc(C(F)(F)F)cn3)cc3nc(Nc4c(Cl)cccc4Cl)[nH]c23)O1	3670	8.5	0.32	6	21	344	0.005	16.2				F [7]: 25%; AUC [8]: 4432 ng·h/mL
CC1(C)Cc2c(c(C(=O)Nc3ccc(F)c(C(F)(F)F)c3)cc3nc(Nc4c(F)cccc4Cl)[nH]c23)O1			0.72	24		995	0.0052	11.2	1.61	15	8240	Kp at 7 h [11]: 1.02; AUC [12]: 9669 ng·h/mL; concentration at 2 h [13]: 3540 nM; EC50 [14]: 2460 nM; concentration at 7 h [15]: 1080 nM; F [16]: 44%; Ratio [17]: 5; concentration at 7 h [18]: 1150 nM; ED50 [20]: 39.6 mg/kg; concentration at 7 h [21]: 145 ng/mL; Activity [24]: Dose-dependent effect; ED50 ([24]; po): 106 mg/kg; concentration at 7 h [25]: 94 ng/mL; inhibition in vivo at 30 mg/kg [26]: 44%; concentration at 2 h [27]: 678 ng/mL
Cc1cccc(Cl)c1Nc1nc2cc(C(=O)Nc3cc(C(F)(F)F)ccc3F)c3c(c2[nH]1)CC(C)(C)O3	7510	1.6		12	11	210		8.2	3.5	40	12900	
